Source: ChEMBL document CHEMBL1828566, “Synthesis of 4β-triazole-podophyllotoxin derivatives by azide-alkyne cycloaddition and biological evaluation as potential antitumor agents” (Eur J Med Chem, 2011)
Structures can show the parent of a compound that is named as a salt.

Tests used:
K562 [1] = test: Cytotoxicity against human K562 cells after 2 days by MTT assay; format: functional, cell-based; conditions: K562, 48 h
How it was run: (§1)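 Exponentially growing cells were seeded in 96-well plates, precultured 1 day, exposed to test compounds over a range of concentrations, then incubated 2 more days.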

[2] = Cytotoxicity against human K562/A02 cells after 2 days by MTT assay; format: functional, cell-based; conditions: K562/A02, 48 h; how it was run: as §1
HeLa [3] = test: Cytotoxicity against human HeLa cells after 2 days by MTT assay; format: functional, cell-based; conditions: 48 h; how it was run: as §1
[4] = Selectivity index, ratio of IC50 for VP-16 to compound for human K562/A02 cells after 2 days by MTT assay; format: functional
K562 [5] = test: Selectivity index, ratio of IC50 for VP-16 to compound for human K562 cells after 2 days by MTT assay; format: functional
HeLa [6] = test: Selectivity index, ratio of IC50 for VP-16 to compound for human HeLa cells after 2 days by MTT assay; format: functional

Row | SMILES | IC50 (K562 [1]) [µM] | IC50 [2] [µM] | IC50 (HeLa [3]) [µM] | Ratio IC50 [4] | Ratio IC50 (K562 [5]) | Ratio IC50 (HeLa [6])
1 | COc1cc([C@@H]2c3cc4c(cc3[C@@H](n3cc(-c5cccnc5)nn3)[C@H]3COC(=O)[C@H]23)OCO4)cc(OC)c1OC | > 10 | > 10 | 35.3 | – | – | –
2 | COc1cc([C@@H]2c3cc4c(cc3[C@H](O)[C@H]3COC(=O)[C@H]23)OCO4)cc(OC)c1OC [PODOFILOX] | 0.03 | 0.17 | 0.1 | – | – | –
3 | CCOC(=O)c1cnnn1[C@@H]1c2cc3c(cc2[C@@H](c2cc(OC)c(OC)c(OC)c2)[C@H]2C(=O)OC[C@@H]21)OCO3 | 0.85 | 0.69 | 0.92 | – | – | –
4 | COc1cc([C@@H]2c3cc4c(cc3[C@@H](O[C@@H]3O[C@@H]5CO[C@@H](C)O[C@H]5[C@H](O)[C@H]3O)[C@H]3COC(=O)[C@H]23)OCO4)cc(OC)c1O [ETOPOSIDE] | 2.11 | 152 | 6.27 | – | – | –
5 | COc1cc([C@@H]2c3cc4c(cc3[C@@H](n3cc(CNc5ccc(C)cc5)nn3)[C@H]3COC(=O)[C@H]23)OCO4)cc(OC)c1OC | 0.47 | 0.52 | 0.845 | – | – | –
6 | COc1cccc2c1C(=O)c1c(O)c3c(c(O)c1C2=O)C[C@@](O)(C(=O)CO)C[C@@H]3O[C@H]1C[C@H](N)[C@H](O)[C@H](C)O1 [DOXORUBICIN HYDROCHLORIDE] | 0.36 | 19.2 | 0.43 | – | – | –
7 | COc1cc([C@@H]2c3cc4c(cc3[C@@H](n3nncc3-c3cccnc3)[C@H]3COC(=O)[C@H]23)OCO4)cc(OC)c1OC | 0.39 | 1.23 | 1.46 | – | – | –
8 | COc1cc([C@@H]2c3cc4c(cc3[C@@H](n3cc(CNc5ccccc5)nn3)[C@H]3COC(=O)[C@H]23)OCO4)cc(OC)c1OC | 5.73 | 5.96 | 2.36 | – | – | –
9 | COc1cc([C@@H]2c3cc4c(cc3[C@@H](n3cc(C(=O)Nc5ccccc5Cl)nn3)[C@H]3COC(=O)[C@H]23)OCO4)cc(OC)c1OC | 0.053 | 0.059 | 0.082 | >40 | >40 | >40
10 | COc1cc([C@@H]2c3cc4c(cc3[C@@H](n3cc(CN(C)C)nn3)[C@H]3COC(=O)[C@H]23)OCO4)cc(OC)c1OC | > 10 | > 10 | > 10 | – | – | –
11 | CCN(CC)C(=O)c1cn([C@@H]2c3cc4c(cc3[C@@H](c3cc(OC)c(OC)c(OC)c3)[C@H]3C(=O)OC[C@@H]32)OCO4)nn1 | > 10 | > 10 | > 10 | – | – | –
12 | COC(=O)c1cnnn1[C@@H]1c2cc3c(cc2[C@@H](c2cc(OC)c(OC)c(OC)c2)[C@H]2C(=O)OC[C@@H]21)OCO3 | 0.4 | 0.6 | 0.42 | – | – | –
13 | COc1cc([C@@H]2c3cc4c(cc3[C@@H](n3cc(C(=O)O)nn3)[C@H]3COC(=O)[C@H]23)OCO4)cc(OC)c1OC | 5.4 | 8.87 | > 10 | – | – | –
14 | COc1cc([C@@H]2c3cc4c(cc3[C@@H](n3cc(CCC(=O)O)nn3)[C@H]3COC(=O)[C@H]23)OCO4)cc(OC)c1OC | > 10 | > 10 | > 10 | – | – | –
15 | CCOC(=O)c1cn([C@@H]2c3cc4c(cc3[C@@H](c3cc(OC)c(OC)c(OC)c3)[C@H]3C(=O)OC[C@@H]32)OCO4)nn1 | 4.25 | 2.21 | 3.53 | – | – | –
16 | COc1cc([C@@H]2c3cc4c(cc3[C@@H](n3nncc3C(=O)Nc3ccc(C)cc3)[C@H]3COC(=O)[C@H]23)OCO4)cc(OC)c1OC | 5.1 | 19.8 | > 10 | – | – | –
17 | COc1cc([C@@H]2c3cc4c(cc3[C@@H](n3cc(C(=O)Nc5ccc(C)cc5)nn3)[C@H]3COC(=O)[C@H]23)OCO4)cc(OC)c1OC | > 100 | > 100 | > 100 | – | – | –
18 | COC(=O)c1cn([C@@H]2c3cc4c(cc3[C@@H](c3cc(OC)c(OC)c(OC)c3)[C@H]3C(=O)OC[C@@H]32)OCO4)nn1 | 4.15 | 2.07 | 1.12 | – | – | –
